The source made the active and inactive calls. No cut-off for these calls is given here.
Tests used:
PC-12 [1] = experiment: Increase of nerve growth factor-stimulated neurite growth in rat PC12D cells at 10 to 100 umol after 48 hrs; format: functional, cell-based
Procedure, shortened: (§1)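 PC12D cells detached with 1 mmol EGTA in PBS for 30 min, seeded at 2 × 10^4 cells/well on poly-L-lysine. After 24 h, switched to medium with 1% fetal calf serum, 2% horse serum, NGF 2 ng/mL plus compound at 10, 30 or 100 µmol (DMSO stocks 50 mmol). Fixed after 48 h with 2% glutaraldehyde, 37 °C, 1 h.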

PC-12 [2] = experiment: Induction of neurite growth in rat PC12D cells at 10 umol after 48 hrs; format: functional, cell-based
Procedure, shortened: (§2)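 No NGF was added. PC12D cells were detached with EGTA/PBS and plated on poly-L-lysine. After 24 h they went into medium with 1% fetal calf serum and 2% horse serum plus compound (DMSO stocks 50 mmol). Cells were fixed after 48 h in 2% glutaraldehyde. The percentage with processes ≥ cell-body diameter was scored by phase-contrast microscopy: 3 fields/well, 6 wells/sample.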

PC-12 [3] = experiment: Induction of neurite growth in rat PC12D cells at 30 umol after 48 hrs; format: functional, cell-based; procedure, shortened: as §2
PC-12 [4] = experiment: Induction of neurite growth in rat PC12D cells at 100 umol after 48 hrs; format: functional, cell-based; procedure, shortened: as §2
PC-12 [5] = experiment: Increase of nerve growth factor-stimulated neurite growth in rat PC12D cells at 100 umol after 48 hrs; format: functional; procedure, shortened: as §1

For `CC(=O)O[C@@H]1[C@@H](O)[C@H](C)O[C@@H](OC[C@H]2O[C@@H](Oc3cc4oc(-c5ccc(O)cc5)cc(=O)c4c(O)c3O)[C@H](O)[C@@H](O)[C@@H]2O)[C@@H]1OC(C)=O`, the Activity (PC-12 [1]) was “inactive”.
With `CC(=O)O[C@@H]1[C@@H](O)[C@H](C)O[C@@H](OC[C@H]2O[C@@H](Oc3cc(O)c4c(=O)cc(-c5ccc(O)cc5)oc4c3)[C@H](O)[C@@H](O)[C@@H]2O)[C@@H]1O` the Activity (PC-12 [2]) was “inactive”, the Activity (PC-12 [3]) was “inactive” and the Activity (PC-12 [4]) was “inactive”. For the same compound, the Activity (PC-12 [5]) was 16.1%.
`CC(=O)O[C@@H]1[C@@H](O)[C@H](C)O[C@@H](OC[C@H]2O[C@@H](Oc3cc(O)c4c(=O)cc(-c5ccc(O)cc5)oc4c3)[C@H](O)[C@@H](O)[C@@H]2O)[C@@H]1OC(C)=O` was tested, and the Activity (PC-12 [2]) was “inactive”, the Activity (PC-12 [3]) was “inactive” and the Activity (PC-12 [4]) was “inactive”. For the same compound, the Activity (PC-12 [5]) was 14.9%.
In the case of `C=CCc1ccc(O[C@@H]2O[C@H](CO)[C@@H](O)[C@H](O)[C@H]2O)c(OC)c1`, the Activity (PC-12 [1]) is reported as “inactive”.

From ChEMBL document CHEMBL1151190, “Acetylated flavonoid glycosides potentiating NGF action from Scoparia dulcis” (2004)
